Source: ChEMBL document CHEMBL3045565, “Microwave synthesis, characterization and bio-efficacy evaluation of novel chalcone based 6-carbethoxy-2-cyclohexen-1-one and 2H-indazol-3-ol derivatives” (Eur J Med Chem, 2013)
≈ marks a conversion by molar mass, not a printed value.

What follows are compounds tested on Dickeya chrysanthemi (assay: Antibacterial activity against Erwinia chrysanthemi ITCC B-40 assessed as as growth inhibition at 100 ug/disk after 24 hr by disk diffusion method). Details: ITCC B-40, 24 h, read-out: DIZ.
Assay type: functional
Summary of the method: (§1)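 Disk diffusion on nutrient agar. Strains kept on NA slants at 37 °C and subcultured in nutrient broth before testing. A log-phase culture was spread on solidified medium, and sterile disks were loaded with compound from DMSO stock. DMSO served as control, with commercial antibiotics for reference. Plates ran 24 h at 37 °C, and inhibition zones (mm) were read in quadruplicate.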

Row | Structure (SMILES) | zone of inhibition at 100 µg/disc
1 | CCOC(=O)C1C(=O)C=C(c2ccc(C)cc2)CC1c1ccc(OC)c(OC)c1 (stereo not given) | 0 mm
2 | CCOC(=O)C1C(=O)C=C(c2ccc(Cl)c(Cl)c2)CC1c1ccc(OC)cc1 (stereo not given) | 0 mm
3 | Cc1ccc(/C=C/C(=O)c2ccc(C)cc2)cc1 [4,4'-DIMETHYLCHALCONE] | 0 mm
4 | CCOC(=O)C1C(=O)C=C(c2ccc(OC)cc2)CC1c1ccc(OC)c(OC)c1 (stereo not given) | 0 mm
5 | COc1ccc(/C=C/C(=O)c2ccc(C)cc2)cc1OC | 0 mm

The compounds below were run on Athelia rolfsii (assay: Antifungal activity against Athelia rolfsii ITCC 6181 by food poisoning method). Details: Agroathelia rolfsii.
Assay type: functional
Summary of the method: (§2)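 Poisoned food technique on PDA at several concentrations. A 5 mm mycelial plug from the growing edge of a 2-week-old colony was placed inoculum-side down at the plate centre. Plates incubated at 27 °C until control growth was nearly complete. Colony diameter measured, percent inhibition calculated against control, LC50 derived. Four replicates per treatment.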

Row | Structure (SMILES) | LC50
6 | CCOC(=O)C1C(=O)C=C(c2ccc(C)cc2)CC1c1ccc(OC)c(OC)c1 (stereo not given) | 317 µg/mL (≈ 804 µM)
7 | CCOC(=O)C1C(=O)C=C(c2ccc(Cl)c(Cl)c2)CC1c1ccc(OC)cc1 (stereo not given) | 6110 µg/mL (≈ 14600 µM)
8 | Cc1ccc(/C=C/C(=O)c2ccc(C)cc2)cc1 [4,4'-DIMETHYLCHALCONE] | 549 µg/mL (≈ 2320 µM)
9 | CCOC(=O)C1C(=O)C=C(c2ccc(OC)cc2)CC1c1ccc(OC)c(OC)c1 (stereo not given) | 315 µg/mL (≈ 767 µM)
10 | COc1ccc(/C=C/C(=O)c2ccc(C)cc2)cc1OC | 587 µg/mL (≈ 2080 µM)

The compounds below were run on Bacillus thuringiensis (assay: Antibacterial activity against Bacillus thuringiensis MTCC 6941 assessed as growth inhibition at 100 ug/disk after 24 hr by disk diffusion method). Details: MTCC 6941, 24 h, read-out: DIZ.
Assay type: functional
Summary of the method: as §1

Row | Structure (SMILES) | zone of inhibition at 100 µg/disc
11 | CCOC(=O)C1C(=O)C=C(c2ccc(C)cc2)CC1c1ccc(OC)c(OC)c1 (stereo not given) | 0 mm
12 | CCOC(=O)C1C(=O)C=C(c2ccc(Cl)c(Cl)c2)CC1c1ccc(OC)cc1 (stereo not given) | 0 mm
13 | Cc1ccc(/C=C/C(=O)c2ccc(C)cc2)cc1 [4,4'-DIMETHYLCHALCONE] | 0 mm
14 | CCOC(=O)C1C(=O)C=C(c2ccc(OC)cc2)CC1c1ccc(OC)c(OC)c1 (stereo not given) | 0 mm
15 | COc1ccc(/C=C/C(=O)c2ccc(C)cc2)cc1OC | 0 mm

What follows are compounds tested on Staphylococcus aureus (assay: Antibacterial activity against Staphylococcus aureus MTCC 3160 assessed as growth inhibition at 100 ug/disk after 24 hr by disk diffusion method). Details: MTCC 3160, 24 h, read-out: DIZ.
Assay type: functional
Summary of the method: as §1

Row | Structure (SMILES) | zone of inhibition at 100 µg/disc
16 | CCOC(=O)C1C(=O)C=C(c2ccc(C)cc2)CC1c1ccc(OC)c(OC)c1 (stereo not given) | 0 mm
17 | CCOC(=O)C1C(=O)C=C(c2ccc(Cl)c(Cl)c2)CC1c1ccc(OC)cc1 (stereo not given) | 0 mm
18 | Cc1ccc(/C=C/C(=O)c2ccc(C)cc2)cc1 [4,4'-DIMETHYLCHALCONE] | 0 mm
19 | CCOC(=O)C1C(=O)C=C(c2ccc(OC)cc2)CC1c1ccc(OC)c(OC)c1 (stereo not given) | 0 mm
20 | COc1ccc(/C=C/C(=O)c2ccc(C)cc2)cc1OC | 0 mm

Each compound was assayed on Bacillus pumilus (assay: Antibacterial activity against Bacillus pumilus MTCC 2466 assessed as growth inhibition at 100 ug/disk after 24 hr by disk diffusion method). Details: MTCC 2466, 24 h, read-out: DIZ.
Assay type: functional
Summary of the method: as §1

Row | Structure (SMILES) | zone of inhibition at 100 µg/disc
21 | CCOC(=O)C1C(=O)C=C(c2ccc(C)cc2)CC1c1ccc(OC)c(OC)c1 (stereo not given) | 0 mm
22 | CCOC(=O)C1C(=O)C=C(c2ccc(Cl)c(Cl)c2)CC1c1ccc(OC)cc1 (stereo not given) | 0 mm
23 | Cc1ccc(/C=C/C(=O)c2ccc(C)cc2)cc1 [4,4'-DIMETHYLCHALCONE] | 0 mm
24 | CCOC(=O)C1C(=O)C=C(c2ccc(OC)cc2)CC1c1ccc(OC)c(OC)c1 (stereo not given) | 0 mm
25 | COc1ccc(/C=C/C(=O)c2ccc(C)cc2)cc1OC | 0 mm

Each compound was assayed on Rhizoctonia solani (assay: Antifungal activity against Rhizoctonia solani ITCC 5563 by food poisoning method). Details: not given.
Assay type: functional
Summary of the method: as §2

Row | Structure (SMILES) | LC50
26 | CCOC(=O)C1C(=O)C=C(c2ccc(C)cc2)CC1c1ccc(OC)c(OC)c1 (stereo not given) | 189 µg/mL (≈ 479 µM)
27 | CCOC(=O)C1C(=O)C=C(c2ccc(Cl)c(Cl)c2)CC1c1ccc(OC)cc1 (stereo not given) | 1040 µg/mL (≈ 2490 µM)
28 | Cc1ccc(/C=C/C(=O)c2ccc(C)cc2)cc1 [4,4'-DIMETHYLCHALCONE] | 635 µg/mL (≈ 2690 µM)
29 | CCOC(=O)C1C(=O)C=C(c2ccc(OC)cc2)CC1c1ccc(OC)c(OC)c1 (stereo not given) | 34 µg/mL (≈ 82.8 µM)
30 | COc1ccc(/C=C/C(=O)c2ccc(C)cc2)cc1OC | 107 µg/mL (≈ 379 µM)

These compounds were tested on Pseudomonas aeruginosa (assay: Antibacterial activity against Pseudomonas aeruginosa MTCC 2581 assessed as growth inhibition at 100 ug/disk after 24 hr by disk diffusion method). Details: MTCC 2581, 24 h, read-out: DIZ.
Assay type: functional
Summary of the method: as §1

Row | Structure (SMILES) | zone of inhibition at 100 µg/disc
31 | CCOC(=O)C1C(=O)C=C(c2ccc(C)cc2)CC1c1ccc(OC)c(OC)c1 (stereo not given) | 0 mm
32 | CCOC(=O)C1C(=O)C=C(c2ccc(Cl)c(Cl)c2)CC1c1ccc(OC)cc1 (stereo not given) | 0 mm
33 | Cc1ccc(/C=C/C(=O)c2ccc(C)cc2)cc1 [4,4'-DIMETHYLCHALCONE] | 0 mm
34 | CCOC(=O)C1C(=O)C=C(c2ccc(OC)cc2)CC1c1ccc(OC)c(OC)c1 (stereo not given) | 0 mm
35 | COc1ccc(/C=C/C(=O)c2ccc(C)cc2)cc1OC | 0 mm

Each compound was assayed on Radical scavenging activity (assay: Antioxidant activity assessed as DPPH free radical scavenging activity after 20 min by UV-Vis spectrophotometric analysis). Details: not given.
Assay type: functional
Design: concentration or dose not given beside the values
Summary of the method: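 DPPH radical scavenging: samples were held at room temperature for 20 min in the dark, and absorbance was read at 517 nm. The control contained DMSO without compound, and methanol was used for baseline correction. Scavenging percentage was calculated from the absorbances.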

Row | Structure (SMILES) | Activity
36 | CCOC(=O)C1C(=O)C=C(c2ccc(C)cc2)CC1c1ccc(OC)c(OC)c1 (stereo not given) | 7.38%
37 | CCOC(=O)C1C(=O)C=C(c2ccc(Cl)c(Cl)c2)CC1c1ccc(OC)cc1 (stereo not given) | 2.92%
38 | Cc1ccc(/C=C/C(=O)c2ccc(C)cc2)cc1 [4,4'-DIMETHYLCHALCONE] | 1.19%
39 | CCOC(=O)C1C(=O)C=C(c2ccc(OC)cc2)CC1c1ccc(OC)c(OC)c1 (stereo not given) | 4.71%
40 | COc1ccc(/C=C/C(=O)c2ccc(C)cc2)cc1OC | 0.71%

Each compound was assayed on Klebsiella pneumoniae (assay: Antibacterial activity against Klebsiella pneumoniae MTCC 7028 assessed as growth inhibition at 100 ug/disk after 24 hr by disk diffusion method). Details: MTCC 7028, 24 h, read-out: DIZ.
Assay type: functional
Summary of the method: as §1

Row | Structure (SMILES) | zone of inhibition at 100 µg/disc
41 | CCOC(=O)C1C(=O)C=C(c2ccc(C)cc2)CC1c1ccc(OC)c(OC)c1 (stereo not given) | 0 mm
42 | CCOC(=O)C1C(=O)C=C(c2ccc(Cl)c(Cl)c2)CC1c1ccc(OC)cc1 (stereo not given) | 0 mm
43 | Cc1ccc(/C=C/C(=O)c2ccc(C)cc2)cc1 [4,4'-DIMETHYLCHALCONE] | 0 mm
44 | CCOC(=O)C1C(=O)C=C(c2ccc(OC)cc2)CC1c1ccc(OC)c(OC)c1 (stereo not given) | 0 mm
45 | COc1ccc(/C=C/C(=O)c2ccc(C)cc2)cc1OC | 0 mm

These compounds were tested on Xanthomonas oryzae (assay: Antibacterial activity against Xanthomonas oryzae ITCC B-47 assessed as as growth inhibition at 100 ug/disk after 24 hr by disk diffusion method). Details: ITCC B-47, 24 h, read-out: DIZ.
Assay type: functional

Row | Structure (SMILES) | zone of inhibition at 100 µg/disc
46 | CCOC(=O)C1C(=O)C=C(c2ccc(C)cc2)CC1c1ccc(OC)c(OC)c1 (stereo not given) | 0 mm
47 | CCOC(=O)C1C(=O)C=C(c2ccc(Cl)c(Cl)c2)CC1c1ccc(OC)cc1 (stereo not given) | 0 mm
48 | Cc1ccc(/C=C/C(=O)c2ccc(C)cc2)cc1 [4,4'-DIMETHYLCHALCONE] | 0 mm
49 | CCOC(=O)C1C(=O)C=C(c2ccc(OC)cc2)CC1c1ccc(OC)c(OC)c1 (stereo not given) | 0 mm
50 | COc1ccc(/C=C/C(=O)c2ccc(C)cc2)cc1OC | 0 mm
